The values that follow come from ChEMBL document CHEMBL4837245, “Discovery of VU6028418: A Highly Selective and Orally Bioavailable M4 Muscarinic Acetylcholine Receptor Antagonist” (ACS Med Chem Lett, 2021).

The target in series [1] is T1, Muscarinic acetylcholine receptor M4 (Rattus norvegicus, UniProt P08485).
T1 sequence (P08485 whole entry): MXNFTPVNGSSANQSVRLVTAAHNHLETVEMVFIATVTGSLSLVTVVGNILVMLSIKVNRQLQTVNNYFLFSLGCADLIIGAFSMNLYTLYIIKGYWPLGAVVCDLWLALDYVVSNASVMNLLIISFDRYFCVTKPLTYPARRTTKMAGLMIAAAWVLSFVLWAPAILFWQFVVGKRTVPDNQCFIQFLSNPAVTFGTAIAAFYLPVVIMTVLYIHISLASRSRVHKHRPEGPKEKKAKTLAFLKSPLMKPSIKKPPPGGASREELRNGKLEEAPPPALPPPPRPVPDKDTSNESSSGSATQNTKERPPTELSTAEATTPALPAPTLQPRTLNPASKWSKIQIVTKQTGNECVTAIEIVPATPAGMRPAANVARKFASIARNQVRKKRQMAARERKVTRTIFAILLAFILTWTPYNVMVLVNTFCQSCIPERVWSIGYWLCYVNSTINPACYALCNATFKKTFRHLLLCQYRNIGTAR
As to the kind of experiment: Displacement of [3H]NMS from rat muscarinic receptor M4 expressed in CHO cell membranes incubated for 3 hrs by radiometric scintillation counting analysis. On the set-up: species or system Cell membrane.

The target of a further series is T2, CYP1A2 (Homo sapiens, UniProt P05177).
T2 sequence (P05177 whole entry): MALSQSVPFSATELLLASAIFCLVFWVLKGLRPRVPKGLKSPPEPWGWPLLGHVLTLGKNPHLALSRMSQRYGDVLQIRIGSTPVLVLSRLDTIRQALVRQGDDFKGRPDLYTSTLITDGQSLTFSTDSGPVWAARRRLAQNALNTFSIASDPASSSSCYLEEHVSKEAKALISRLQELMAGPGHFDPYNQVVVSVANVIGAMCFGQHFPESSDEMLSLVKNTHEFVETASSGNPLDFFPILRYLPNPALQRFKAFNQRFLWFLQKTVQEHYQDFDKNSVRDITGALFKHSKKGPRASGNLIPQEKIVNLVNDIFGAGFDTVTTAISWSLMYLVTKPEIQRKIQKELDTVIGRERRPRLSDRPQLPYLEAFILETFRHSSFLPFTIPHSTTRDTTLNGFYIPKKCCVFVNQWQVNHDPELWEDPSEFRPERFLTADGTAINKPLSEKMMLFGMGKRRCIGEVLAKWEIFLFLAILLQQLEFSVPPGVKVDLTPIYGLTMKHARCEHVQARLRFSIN
Description: Inhibition of CYP1A2 in human liver microsomes using phenacetin as substrate preincubated for 15 mins followed by NADPH addition and measured after 8 mins by LC-MS/MS analysis. The series is classed as ADME. Particulars: human, liver microsomes, probe phenacetin; time 23 min; read-out: INH. The method, boiled down:
(§1)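 Cocktail CYP450 inhibition assay run in human liver microsomes.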

A further series deals with CYP2D6 (Homo sapiens, UniProt P10635). Description: Inhibition of CYP2D6 in human liver microsomes using dextromethorphan as substrate preincubated for 15 mins followed by NADPH addition and measured after 8 mins by LC-MS/MS analysis. The series is classed as ADME. The note with it: human, liver microsomes, probe dextromethorphan; time 23 min; read-out: INH. In short, it runs like this:
as §1

Series [2] can be described thus: Ratio of drug concentration in brain to plasma of Sprague-Dawley rat at 1 mg/kg, iv. In kind it is ADME, organism-based.
For a further series, the system named is Rattus norvegicus. As to the kind of experiment: Reversal of haloperidol-induced catalepsy in rat at 0.3 mg/kg, po relative to control. In kind it is functional. In short, it runs like this:
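Rat haloperidol-induced catalepsy model with oral test dosing at 0.3, 1 and 3 mg/kg alongside vehicle-treated controls. Read-out is latency to withdraw, also expressed as % reversal of catalepsy. Groups compared by ANOVA.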

The nature of series [3]: Ratio of free drug concentration in brain to plasma of rat at 1 mg/kg, po after 1 hr. In kind it is ADME, organism-based. In short, it runs like this: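 At the end of the catalepsy study, 1 h after a 1 mg/kg oral dose in rats, total brain/plasma (Kp) and unbound brain/plasma (Kp,uu) ratios were determined.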
The target of series [4] is Muscarinic acetylcholine receptor M1 (Homo sapiens, UniProt P11229). As to the kind of experiment: Antagonist activity at human muscarinic M1 receptor expressed in CHO cells co-expressing Gqi5 assessed as inhibition of acetylcholine-induced calcium mobilization. In kind it is functional. The method, boiled down: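 CHO cells stably transfected with the given human mAChR subtype. Compound added before an EC80 concentration of acetylcholine; antagonism read as calcium mobilization. One independent determination in triplicate.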
Muscarinic acetylcholine receptor M1, sequence (P11229 whole entry): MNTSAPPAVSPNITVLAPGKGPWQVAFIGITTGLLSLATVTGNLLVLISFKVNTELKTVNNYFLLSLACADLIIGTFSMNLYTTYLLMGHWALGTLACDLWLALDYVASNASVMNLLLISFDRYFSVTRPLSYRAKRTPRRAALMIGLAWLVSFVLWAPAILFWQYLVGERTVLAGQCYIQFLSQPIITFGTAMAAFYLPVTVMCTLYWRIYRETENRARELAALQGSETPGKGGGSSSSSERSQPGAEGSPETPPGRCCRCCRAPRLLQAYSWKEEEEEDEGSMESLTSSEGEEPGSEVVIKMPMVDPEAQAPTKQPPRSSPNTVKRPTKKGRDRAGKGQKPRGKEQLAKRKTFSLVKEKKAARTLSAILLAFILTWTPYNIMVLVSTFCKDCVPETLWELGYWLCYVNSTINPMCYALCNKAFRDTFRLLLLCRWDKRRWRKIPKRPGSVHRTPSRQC

Another series deals with Cytochrome P450 2D6 (Homo sapiens, UniProt P10635). Description: Time dependent inhibition of CYP2D6 (unknown origin). In kind it is ADME.
Cytochrome P450 2D6, sequence (P10635 whole entry): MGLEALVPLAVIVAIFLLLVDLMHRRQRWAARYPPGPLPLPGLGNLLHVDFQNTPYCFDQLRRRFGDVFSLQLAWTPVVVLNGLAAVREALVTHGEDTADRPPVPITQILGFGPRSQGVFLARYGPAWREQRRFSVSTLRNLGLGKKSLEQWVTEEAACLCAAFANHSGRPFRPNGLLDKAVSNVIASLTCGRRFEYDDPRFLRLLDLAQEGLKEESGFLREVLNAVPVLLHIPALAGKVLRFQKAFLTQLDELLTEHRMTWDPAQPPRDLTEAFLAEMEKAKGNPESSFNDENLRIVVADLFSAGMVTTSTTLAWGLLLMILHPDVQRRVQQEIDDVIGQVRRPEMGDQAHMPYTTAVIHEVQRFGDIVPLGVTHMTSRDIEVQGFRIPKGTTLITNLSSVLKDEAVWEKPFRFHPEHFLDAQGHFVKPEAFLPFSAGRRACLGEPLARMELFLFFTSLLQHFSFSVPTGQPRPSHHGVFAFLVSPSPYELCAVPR
In series [5] the target is T3, CYP2B6 (Homo sapiens, UniProt P20813). As to the kind of experiment: Induction of CYP2B6 in human hepatocytes. In kind it is ADME, cell-based, Hepatocyte.
T3 sequence (P20813 whole entry): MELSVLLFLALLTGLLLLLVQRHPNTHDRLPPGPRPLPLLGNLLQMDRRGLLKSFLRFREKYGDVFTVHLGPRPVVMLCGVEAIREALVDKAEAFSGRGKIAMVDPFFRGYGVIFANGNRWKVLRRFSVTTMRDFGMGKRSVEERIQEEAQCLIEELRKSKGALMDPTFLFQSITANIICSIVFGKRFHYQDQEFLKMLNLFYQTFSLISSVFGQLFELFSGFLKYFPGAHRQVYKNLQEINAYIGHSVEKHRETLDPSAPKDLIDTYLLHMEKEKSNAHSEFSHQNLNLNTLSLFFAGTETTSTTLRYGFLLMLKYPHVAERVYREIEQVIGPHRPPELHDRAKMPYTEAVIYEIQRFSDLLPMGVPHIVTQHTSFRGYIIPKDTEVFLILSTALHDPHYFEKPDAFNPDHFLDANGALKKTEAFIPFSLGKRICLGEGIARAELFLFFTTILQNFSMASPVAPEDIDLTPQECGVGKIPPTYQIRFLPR
Series [6] concerns the target T3, CYP2B6. As to the kind of experiment: Induction of CYP2B6 in human hepatocytes relative to control. In kind it is ADME, cell-based, Hepatocyte.

CYP2D6, sequence (P10635 whole entry): as the sequence (P10635 whole entry) above

`Fc1cc(F)c(F)c(-c2ccc(N[C@H]3C[C@@H]4CN(CC5CCOCC5)C[C@@H]4C3)nn2)c1`: the IC50 is 0.145 µM in [1], greater than 10 µM in [4] and greater than 100 µM against Cytochrome P450 2D6. Also, the IC50 at 8 min on CYP1A2 and at CYP2D6 was greater than 30 µM throughout. The Kp in series [2] was 6.4. The Activity in the series on Rattus norvegicus was found to be 26.2%. Besides, in series [3], the Kp uu at 1 h was 0.32. At CYP2B6 [5], this compound yielded an EC50 of 1.9 µM. Further, the Emax on CYP2B6 [6] turned out to be 2.1%.
